Rows were chosen to be rich in hits. Some 2.6% of all compounds tested hit in one or more screens of this group.
5HT1E ag: 5-HT1E (human) receptor agonism; CHO 5-HT1E Ga15 NFAT-bla reporter, FRET; 0% DMSO wells, 100% control agonist wells; activation, % at 6 µM; 0.69% of 65,000 active;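 active means activation above a set limit, the screen-wide mean activation plus 3 SD, cut at about 8.5% in these data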;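 further: 100% = positive control agonist at 1 µM giving full maximal response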
5HT1a antag: antagonists of human 5-HT1a serotonin receptor | CHO 5-HT1a Ga15 NFAT-bla reporter, antagonist mode | inhibition, % at 10 µM | 0.68% of 62,000 active;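 active means inhibition above the mean of all tested compounds plus 3 SD, cut at about 43% in these data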;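 further: receptor stimulated by 5-CT agonist at 100 nM near EC80; beta-lactamase reporter measured by ratiometric fluorescence of a cleavable substrate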
Target sequence (P08908 whole entry, looked up): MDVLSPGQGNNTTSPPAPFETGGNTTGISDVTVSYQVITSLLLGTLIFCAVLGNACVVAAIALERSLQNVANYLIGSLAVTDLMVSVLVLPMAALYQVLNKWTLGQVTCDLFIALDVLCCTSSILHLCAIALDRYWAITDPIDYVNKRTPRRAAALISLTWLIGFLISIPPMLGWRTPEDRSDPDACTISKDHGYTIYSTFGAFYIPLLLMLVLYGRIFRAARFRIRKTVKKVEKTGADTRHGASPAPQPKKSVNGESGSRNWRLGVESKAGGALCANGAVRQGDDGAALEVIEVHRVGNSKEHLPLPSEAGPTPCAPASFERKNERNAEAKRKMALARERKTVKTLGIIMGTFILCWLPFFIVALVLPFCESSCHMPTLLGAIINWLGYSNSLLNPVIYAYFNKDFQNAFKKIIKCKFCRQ
HTR1A agonist: 5-HT1a (human) receptor agonism. P08908. CHO 5-HT1a Ga15 NFAT-bla reporter, FRET ratio; 0% basal, 100% maximal reference agonist. activation, % at 10 µM. 0.56% of 65,000 active;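 active means activation above the screen-wide mean activation plus 3 SD, cut at about 19% in these data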;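 further: 0% = DMSO wells and 100% = 5-CT at EC100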
HTR1E antagonist: blocks the human 5-HT1E serotonin receptor. P28566. CHO 5-HT1E Ga15 NFAT-bla reporter, FRET, antagonist. inhibition, % at 6 µM. 0.99% of 65,000 active. AID 571;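 active means inhibition above a set limit, the mean inhibition across every tested compound plus 3 SD, cut at about 29% in these data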;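 further: signal is the 460 over 535 nm emission ratio of beta-lactamase substrate; 0% = agonist plus DMSO wells and 100% = wells without agonist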
HEK293 NFkB inh: lowers PMA/ionomycin-induced NF-kB signal in HEK293 cells | HEK-293 NF-kB luciferase reporter, luminescence | inhibition, % at 3 µM | 0.21% of 62,000 active;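 active means inhibition above the mean of all tested compounds plus 3 SD, cut at about 40% in these data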;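 further: 0% = stimulated DMSO wells and 100% = 10 µM reference inhibitor 5653914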
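Material: HEK-293 cells with stable firefly luciferase reporter driven by four HIV NF-kB elements / Also added: PMA plus ionomycin mix as NF-kB-activating stimulus / Compound dosing: 3 µM once, 0.30% DMSO / Times: 1 h pretreatment, 16 h stimulation, 37 °C / Signal: luminescence / Evaluation: per-plate % inhibition versus controls / Benchmarks: DMSO and 10 µM reference inhibitor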
An asterisk follows results filed as active; / = not tested or not shown.

SMILES | 5HT1E ag | 5HT1a antag | HTR1A agonist | HTR1E antagonist | HEK293 NFkB inh
C=CCSc1nc2ccccc2n1Cc1nnc(-c2cccs2)o1 | 18* | 9 | 5 | 5 | 14
CC1NC(=O)N(C)C2NC(=O)N(C)C(c3ccccc3)C12 (configuration not stated) | -1 | 7 | -2 | 7 | 15
COc1cc(SC)ccc1C(=O)NCC1CCCO1 (configuration not stated) | 0 | -8 | -3 | -10 | 8
CCOC(=O)CSC1=C(C#N)C(c2ccc(Cl)cc2)CC(=O)N1 (configuration not stated) | 1 | 3 | -1 | 19 | 4
Cc1cccc(-c2nnc3n2N=C(c2ccccc2Br)CS3)c1 | 2 | 16 | -5 | 31* | -4
CCOC(=O)c1ccc2[nH]c(C)c(CCC(C)=O)c(=O)c2c1 | 2 | 6 | 0 | 0 | 12
CC(C)Oc1ccccc1C1CC(=O)Nc2cc3c(cc21)OCO3 (configuration not stated) | 1 | 54* | -2 | 61* | 26
CN1CCN(C(=O)c2ccc(N(Cc3ccc(Cl)cc3)S(C)(=O)=O)cc2)CC1 | -2 | 11 | -1 | 2 | 14
Cc1c(-n2cc(C(=O)c3ccccc3O)cc(C#N)c2=O)c(=O)n(-c2ccccc2)n1C | 0 | -10 | 325* | -2 | 12
COc1ccc(NC(=O)CCCNS(=O)(=O)c2cccs2)cc1 | -2 | 15 | 0 | 6 | 8
O=C(CCN1C(=O)COc2ccccc21)NCCN1CCN(c2cccc(Cl)c2)CC1 | 9.6* | 33 | 3 | 7 | 4
CCC(C)n1c(-c2cccs2)nc2nc3ccccc3nc21 (configuration not stated) | 4 | -24 | 11 | 12 | 20
CCC(C)N(C(=O)COC(=O)Cc1n[nH]c(=O)c2ccccc12)C1CCS(=O)(=O)C1 (configuration not stated) | 0 | 2 | -1 | -2 | 23
CCCn1c2ccccc2c2nnc(SCC(=O)Nc3ncccn3)nc21 | 0 | -6 | 9 | 31* | 7
COc1ccccc1NC(=O)N1CCc2[nH]c3ccc(F)cc3c2C1 | -2 | 29 | 1 | 29* | 9
CCOc1ccc(N(CC(=O)O)S(=O)(=O)c2ccc(F)cc2)cc1 | -1 | 2 | 74* | 20 | -1
CC1=C(C(=O)OC(C)C)C(c2cccc(F)c2)N2C(=O)C(C)SC2=N1 (configuration not stated) | 0 | -5 | 0 | 10 | 6
CCOc1ccc2[nH]c(=O)c(CN(Cc3ccccc3)C(=O)N3CCCC3)cc2c1 | 0 | -1 | -1 | -3 | 1
CCN(c1ccccc1)S(=O)(=O)c1ccc(Oc2ccc(-n3ccnc3)cc2)nc1 | -2 | 5 | 3 | 12 | 98*
COC(=O)C1=C(CN2CCCc3ccccc32)NC(=O)NC1c1ccc(F)cc1 (configuration not stated) | 0 | 8 | -2 | 4 | 70*
Cc1ccc(C)c(/C(O)=C2\C(=O)C(=O)N(CCCN(C)C)C2c2cccnc2)c1 (configuration not stated) | 1 | -7 | 0 | -11 | 14
CC(=O)N1CCN(c2ccccc2NC(=O)COc2ccc(Cl)cc2Cl)CC1 | 0 | 29 | 2 | 15 | -2
Cc1cc(C)n(-c2nc(NCCO)c3c4c(sc3n2)CCCC4)n1 | 0 | -19 | 45* | -12 | 10
COc1ccc(OC)c(NS(=O)(=O)c2ccc(SC)cc2)c1 | 0 | 8 | -1 | 17 | 12
O=C(Nc1cccc(F)c1)c1c(F)c(F)c(F)c(F)c1F | -1 | 11 | -2 | -8 | -1
SMILES | 5HT1E ag | 5HT1a antag | HTR1A agonist | HTR1E antagonist | HEK293 NFkB inh
COc1cccc(/C(O)=C2/C(=O)C(=O)N(CCN3CCOCC3)C2c2cccs2)c1 (configuration not stated) | 1 | 3 | 0 | -6 | 11
COc1ccc2cc(C(=O)NCc3ccco3)c(=Nc3ccc(C(=O)O)cc3)oc2c1 | -1 | 7 | -1 | 11 | 48*
CCOc1ccc(CCNC(=O)CN2CCN(Cc3ccccc3C)C2=O)cc1OCC | -1 | -8 | 47* | -2 | 8
Cc1ccc(S(=O)(=O)N2CC3(C)CN(S(=O)(=O)c4ccc(C)cc4)CC(C)(C2)C3O)cc1 (configuration not stated) | 9.9* | -14 | 3 | 0 | 17
CCn1c2ccccc2c2nc3ccccc3nc21 | 0 | -9 | 1 | 32* | -2
N#Cc1nc(-c2cccs2)oc1NCCCN1CCOCC1 | -1 | -1 | -2 | 3 | 18
O=C(NCCCN1CCN(c2cccc(Cl)c2)CC1)c1ccc(N2CCCC2=O)cc1 | 8 | 46* | 15 | -6 | 17
COc1ccccc1C(=O)Nc1c2c(nn1-c1cccc(C)c1C)CS(=O)C2 (configuration not stated) | 0 | 14 | 2 | 2 | 6
Cc1cccc(C(=O)NCCN2CCN(c3ccccc3)CC2)c1 | 0 | -278 | 52* | 3 | 0
CCNc1nc(NCC)n2c(SCc3nc4ccccc4c(=O)[nH]3)nnc2n1 | -1 | 11 | -3 | 53* | 11
CC(=O)Nc1ccc(S(=O)(=O)N2CCSC2c2ccccc2Cl)cc1 (configuration not stated) | -1 | 12 | -1 | 35* | 12
O=C(Cn1cccc1C(=O)c1ccccc1)NCc1cccs1 | 29* | 6 | -2 | 4 | 12
CCCC(C(=O)NCc1ccco1)N(C(=O)CNS(=O)(=O)c1ccccc1)c1ccccc1OC (configuration not stated) | 0 | 8 | 0 | 2 | 0
O=C(CC1Oc2ccc(Cl)cc2NC1=O)NC1CCCCCC1 (configuration not stated) | 1 | -10 | 0 | -7 | 16
COc1cc(OC)cc(-c2cc3nc(C)c(CCC(=O)O)c(C)n3n2)c1 | -1 | 1 | -2 | 6 | 63*
Nc1ccc(CN2CCN(c3ccc4ccccc4n3)CC2)cc1 | 14* | 11 | -1 | 1 | 2
CCCC(=O)N1CCN(c2ccc(NC(=O)c3cc4ccccc4o3)cc2Cl)CC1 | 2 | 17 | -2 | 44* | 27
CSc1nc(C)cc(OCNC(=O)c2cccs2)n1 | 0 | 14 | 1 | 2 | 24
Cn1c(=O)cc(SCC(=O)NCCCN2CCN(c3ccccc3F)CC2)c2ccccc21 | 1 | 60* | 14 | -3 | 6
COc1cc(CN2CCN(c3ccccc3F)CC2)cc(OC)c1O | 14* | 4 | 1 | 2 | 12
NC(=O)c1sc2nccc(Nc3ccccc3)c2c1N | 0 | 4 | 0 | 9 | 45*
COc1ccc(C2=Nn3c(nnc3-c3ccccc3OC)SC2)cc1OC | 2 | 75* | -1 | 87* | 47*
Cc1cccc(C)c1-n1nnnc1SCSc1nnnn1-c1c(C)cccc1C | 0 | 6 | 0 | -5 | 45*
CC1(C)Cc2c(C#N)c(SCCC#N)nc(N3CCOCC3)c2CS1 | 0 | / | 3 | 21 | /
Cc1ccc(S(=O)(=O)CC(=O)N(C)C)cc1 | 0 | -14 | 1 | -1 | 8
O=C(c1ccc(Cl)cc1)N1CCCCC(Sc2nnc(-c3ccc4c(c3)OCO4)o2)C1=O (configuration not stated) | -1 | -12 | 1 | 2 | 76*
O=C(O)C1C2C=CC(O2)C1C(=O)NCCC1=CCCCC1 (configuration not stated) | 0 | 0 | -3 | 2 | 6

Source: PubChem (The Scripps Research Institute Molecular Screening Center)
